From the M2OR odorant receptor database

Molecular target: T1, UniProt Q924H8
T1 sequence (whole entry): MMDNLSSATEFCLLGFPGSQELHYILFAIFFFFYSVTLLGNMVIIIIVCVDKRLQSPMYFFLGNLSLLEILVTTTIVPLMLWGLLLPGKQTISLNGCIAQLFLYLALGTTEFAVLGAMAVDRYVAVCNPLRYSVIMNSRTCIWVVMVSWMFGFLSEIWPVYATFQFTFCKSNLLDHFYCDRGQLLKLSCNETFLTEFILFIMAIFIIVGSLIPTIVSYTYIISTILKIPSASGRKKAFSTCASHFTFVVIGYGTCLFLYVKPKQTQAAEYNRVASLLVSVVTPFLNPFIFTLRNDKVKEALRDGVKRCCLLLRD
Conditions: stereoisomer not certain
Method in brief: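 Whether a receptor–molecule pair is responsive (active) rests on the original authors' judgment that its measured signal was statistically different from baseline. Pairs without that judgment are non-responsive (inactive). Sources used varied assay methods, commonly transient luciferase assays in mammalian cell lines.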
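Note: active if original authors judged signal statistically different from baseline.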

| SMILES | odorant receptor agonist call |
| --- | --- |
| CCC(C)c1nccnc1OC (stereo unspecified) | inactive |
| CC(=O)OC1(C)CCC23CC1C(C)(C)C2CCC3C (stereo unspecified) | active |
| CCCCCOC(=O)CC | inactive |
| Cc1ccc(C(C)C)c(O)c1 | inactive |
| CC1CCC(C(C)C)C(=O)C1 (stereo unspecified) | inactive |
| CCCCCCCCCCCO | inactive |
| CC(C)=C1CCC(C)CC1=O (stereo unspecified) | inactive |
| CCCCCC(C=O)=Cc1ccccc1 | inactive |
| CCCCCCCCCCOC(C)=O | inactive |
| C=C(C)C1CCC2(C)OC2C1 (stereo unspecified) | inactive |
| CCC(C)O (stereo unspecified) | inactive |
| Cc1ccc2c(c1)OCC(=O)CO2 | inactive |
| CCCC(C)C(=O)OCC (stereo unspecified) | inactive |
| CC(=O)C1(C)CC2=C(CCCC2(C)C)CC1C (stereo unspecified) | inactive |
| C=CC(=O)CCCCC | inactive |
| OCCCCCCCCCO | inactive |
| CCc1ccccc1O | inactive |
| COC(OC)c1ccccc1 | inactive |

| SMILES | odorant receptor agonist call |
| --- | --- |
| CCCC=O | inactive |
| C=C(C)C1CC=C(C)CC1 (stereo unspecified) | inactive |
| Cc1ccccc1OC(=O)C(C)C | inactive |
| COc1cnccn1 | inactive |
| CCCCCC(C)O (stereo unspecified) | inactive |
| C1CCOC1 | inactive |
| CCc1occc(=O)c1O | inactive |
| CC(=O)OCc1ccc2c(c1)OCO2 | inactive |
| CC1(C)CC(=O)CC(=O)C1 | inactive |
| CCC=CCCC=CC=O | inactive |
| C=CC(C)=CCC=C(C)CCC=C(C)C | inactive |
| C=C(CC)CCCC(C)(C)O | inactive |
| C=CC(=C)CCC=C(C)C | inactive |
| CC1CC=CCCCCCCCCCC(=O)C1 (stereo unspecified) | active |
| Cc1ccc(OC(=O)C(C)C)cc1 | inactive |
| CC(CC=O)CCCC(C)(C)O (stereo unspecified) | inactive |
| C1CCOCC1 | inactive |
| C=C1C2CCC(C2)C1(C)C (stereo unspecified) | inactive |
